Experiment [1] addresses T1, Peroxisome proliferator-activated receptor delta (Homo sapiens) (UniProt Q03181).
T1 sequence (whole entry): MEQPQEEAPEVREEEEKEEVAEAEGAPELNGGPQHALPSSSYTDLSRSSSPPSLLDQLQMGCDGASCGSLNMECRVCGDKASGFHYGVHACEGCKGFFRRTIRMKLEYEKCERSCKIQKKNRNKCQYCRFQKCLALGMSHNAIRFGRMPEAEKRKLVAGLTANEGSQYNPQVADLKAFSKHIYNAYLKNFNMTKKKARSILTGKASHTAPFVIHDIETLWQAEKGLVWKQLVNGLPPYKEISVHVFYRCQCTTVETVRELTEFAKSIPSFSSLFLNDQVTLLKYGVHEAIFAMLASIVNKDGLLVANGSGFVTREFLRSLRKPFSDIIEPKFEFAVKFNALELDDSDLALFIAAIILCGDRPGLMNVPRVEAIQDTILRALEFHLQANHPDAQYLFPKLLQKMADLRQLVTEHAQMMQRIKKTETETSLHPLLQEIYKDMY
Briefly: Transactivation of human PPARdelta expressed in human HepG2 cells co-transfected with PPRE3-TK-Luc by luciferase reporter gene assay. Format: cell-based. In short, it runs like this:
(§1)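 HepG2 cells transfected with pSG5 vector carrying hPPARα, hPPARγ or hPPARδ cDNA, co-transfected with PPRE3-TK-luc. Firefly luciferase activity measured with a commercial kit. β-galactosidase activity read on an ELISA reader. Controls: WY14643 (α), rosiglitazone (γ), GW501516 (δ).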

The subject of experiment [2] is Mus musculus. Briefly: Reduction in serum triglyceride level in Swiss albino mouse at 10 mg/kg, po administered for 6 days relative to control. Format: functional. Details: scale not given: the % may be the effect or the level left. In short, it runs like this:
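Male Swiss albino mice aged 6–8 weeks were given 10 mg/kg/day orally for 6 days. Serum triglyceride was expressed as % change versus vehicle controls, mean of n = 6.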

Experiment [3] deals with T2, Peroxisome proliferator-activated receptor gamma (Homo sapiens) (UniProt P37231).
T2 sequence (whole entry): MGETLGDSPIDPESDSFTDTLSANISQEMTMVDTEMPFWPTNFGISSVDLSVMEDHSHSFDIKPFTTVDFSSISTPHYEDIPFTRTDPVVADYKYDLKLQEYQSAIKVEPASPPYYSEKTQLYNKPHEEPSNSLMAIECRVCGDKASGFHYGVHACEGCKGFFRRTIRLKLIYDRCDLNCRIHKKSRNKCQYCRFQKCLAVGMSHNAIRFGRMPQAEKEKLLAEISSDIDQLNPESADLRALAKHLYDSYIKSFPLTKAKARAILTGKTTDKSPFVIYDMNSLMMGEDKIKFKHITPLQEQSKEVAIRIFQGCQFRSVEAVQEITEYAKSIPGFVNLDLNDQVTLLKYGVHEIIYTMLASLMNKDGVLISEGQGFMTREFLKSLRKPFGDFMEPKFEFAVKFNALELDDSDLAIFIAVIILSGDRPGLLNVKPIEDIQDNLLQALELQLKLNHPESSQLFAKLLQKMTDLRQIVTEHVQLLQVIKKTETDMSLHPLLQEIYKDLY
Briefly: Transactivation of human PPARgamma expressed in human HepG2 cells co-transfected with PPRE3-TK-Luc by luciferase reporter gene assay relative to Rosiglitazone. Type of experiment: cell-based. In short, it runs like this: (§2)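 Same HepG2 hPPARα or hPPARγ / PPRE3-TK-luc luciferase transactivation assay. Efficacy expressed as percent of maximal response, normalized to 100% for the reference agonist: WY-14643 for α, rosiglitazone for γ.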
In general terms: In a reporter assay the amount or activity of a reporter protein is the signal.

Experiment [4] addresses T3, Peroxisome proliferator-activated receptor alpha (Homo sapiens) (UniProt Q07869).
T3 sequence (whole entry): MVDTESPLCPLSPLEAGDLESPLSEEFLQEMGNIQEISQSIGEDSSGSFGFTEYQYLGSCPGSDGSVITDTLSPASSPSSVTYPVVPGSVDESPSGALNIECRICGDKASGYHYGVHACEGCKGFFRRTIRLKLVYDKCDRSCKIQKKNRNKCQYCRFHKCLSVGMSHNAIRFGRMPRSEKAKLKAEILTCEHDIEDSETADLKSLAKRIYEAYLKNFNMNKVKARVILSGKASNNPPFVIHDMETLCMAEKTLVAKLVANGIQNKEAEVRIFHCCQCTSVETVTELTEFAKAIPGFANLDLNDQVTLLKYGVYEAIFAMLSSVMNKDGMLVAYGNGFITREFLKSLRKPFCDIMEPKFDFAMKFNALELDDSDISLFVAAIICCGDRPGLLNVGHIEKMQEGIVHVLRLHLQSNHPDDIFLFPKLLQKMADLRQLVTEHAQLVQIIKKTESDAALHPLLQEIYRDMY
Briefly: Transactivation of human PPARalpha expressed in human HepG2 cells co-transfected with PPRE3-TK-Luc by luciferase reporter gene assay relative to WY14643. Format: cell-based. In outline:
as §2

Experiment [5] deals with T4, Peroxisome proliferator-activated receptor gamma (Homo sapiens, UniProt P37231).
T4 sequence (P37231 whole entry): T2 sequence (whole entry)
Briefly: Transactivation of human PPARgamma expressed in human HepG2 cells co-transfected with PPRE3-TK-Luc by luciferase reporter gene assay. Type of experiment: cell-based. In outline:
as §1

Experiment [6] addresses T5, Peroxisome proliferator-activated receptor alpha (Homo sapiens, UniProt Q07869).
T5 sequence (Q07869 whole entry): T3 sequence (whole entry)
The experiment is described as follows: Transactivation of human PPARalpha expressed in human HepG2 cells co-transfected with PPRE3-TK-Luc by luciferase reporter gene assay. Format: cell-based.

For experiment [7], the system named is Mus musculus. The experiment is described as follows: Antihyperglycemic activity in db/db mouse assessed as reduction in glucose level at 3 mg/kg/day, po administered for 6 days relative to control. Format: functional. Details: scale not given: the % may be the effect or the level left. In short, it runs like this: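 Male db/db mice aged 6–8 weeks were dosed orally once daily for 6 days. Plasma glucose was then measured and expressed as % change versus vehicle-treated controls.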

The source made the active and inactive calls. The rule behind the calls is not given here.

Results on ten compounds are retold here after ChEMBL document CHEMBL1811848 (Bioorg Med Chem Lett, 2011).

In general, EC50 refers to the concentration needed to bring the measured effect to its halfway point.

In the case of `CCO[C@@H](Cc1ccc(OCCc2nc(-c3sccc3C)oc2C)cc1)C(=O)O`, the outcome in experiment [1] was inactive. Also, the Activity in experiment [2] is on record as 67%. Besides, the Emax in experiment [3] stood at 192%; in experiment [4], 96%. The compound further showed an EC50 in experiment [5] of 0.0001 nM.

With `CCO[C@@H](Cc1ccc(OCc2nc(-c3ccc(-c4ccccc4)s3)oc2C)cc1)C(=O)O`, the outcome in experiment [1] was inactive. This compound had an Activity in experiment [2] of 57%. Also, the Emax in experiment [3] came out at 104%; in experiment [4] it was 93%. The EC50 in experiment [6] is 20 nM; in experiment [5], 3 nM.

For `CCO[C@@H](Cc1ccc(OCCc2ccc(OS(C)(=O)=O)cc2)cc1)C(=O)O` [TESAGLITAZAR], the Activity in experiment [7] was 55%.

As to `CCO[C@@H](Cc1ccc(OCCc2nc(-c3ccsc3)oc2C)cc1)C(=O)O`, in experiment [1], the outcome was inactive. The Activity in experiment [2] is recorded as 62%. Moreover, the results for the Emax in experiment [3] and in experiment [4] were 87% and 114%, respectively. Besides, the values for the 50% effective concentration (EC50) in experiment [6] and in experiment [5] were 1.9 nM and 0.6 nM, respectively.

As for `CCO[C@@H](Cc1ccc(OCCc2nc(-c3cccs3)oc2C)cc1)C(=O)O`, in experiment [1], the outcome was inactive. This compound also displayed an Activity in experiment [2] of 78%. For the same compound, the results for the Emax in experiment [3] and in experiment [4] were 104% and 126%, respectively. In addition, the concentration giving a half-maximal response (EC50) worked out at 0.1 nM in experiment [6] and 0.05 nM in experiment [5].

For the compound `CCO[C@@H](Cc1ccc(OCc2nc(-c3ccc(C)s3)oc2C)cc1)C(=O)O`, the Activity in experiment [7] was 67%; in experiment [2], 69%. Also, in experiment [1], the result was inactive. For the same compound, the Emax was found to be 120% in experiment [3] and 151% in experiment [4]. This compound displayed an EC50 in experiment [5] of 0.0002 nM.

For `CCO[C@@H](Cc1ccc(OCc2nc(-c3cccs3)oc2C)cc1)C(=O)O`, in experiment [1], the outcome was inactive. In experiment [2], this compound yielded an Activity of 72%. Further, the results for the Emax in experiment [3] and in experiment [4] were 107% and 134%, respectively. Also, the concentration giving a half-maximal response (EC50) in experiment [6] was found to be 0.026 nM; in experiment [5] it was 0.0015 nM.

As for `CCO[C@@H](Cc1ccc(OCc2nc(-c3sccc3C)oc2C)cc1)C(=O)O`, the result in experiment [1] was inactive. In experiment [2], this compound returned an Activity of 72%. Further, the Emax in experiment [3] was 88%; in experiment [4], 106%. In experiment [5], the response was half-maximal at 0.0003 nM (EC50).

Regarding `CCO[C@@H](Cc1ccc(OCc2nc(-c3ccsc3)oc2C)cc1)C(=O)O`, the outcome in experiment [1] was inactive. This compound had an Activity in experiment [2] of 70%. Further, the results for the Emax in experiment [3] and in experiment [4] were 99% and 147%, respectively. Also, the 50% effective concentration (EC50) came to 3 nM in experiment [6] and 2.7 nM in experiment [5].

As for `CCO[C@@H](Cc1ccc(OCCc2nc(-c3ccc(-c4ccccc4)s3)oc2C)cc1)C(=O)O`, the outcome in experiment [1] was inactive. The same compound showed an Activity in experiment [2] of 62%. Moreover, the concentration giving a half-maximal response (EC50) stood at 22 nM in experiment [6] and 4.5 nM in experiment [5].
